The results in this text go back to ChEMBL document CHEMBL3351942, “Rexinoids isolated from Sophora tonkinensis with a gene expression profile distinct from the synthetic rexinoid bexarotene” (J Nat Prod, 2014).

The source made the active and inactive calls. The calls are words filed in the database; no cut-off is given here.

Experiment [1] is described as follows: Activation of LXR in mouse C2C12 cells assessed as induction of ApoE mRNA expression at 10 uM after 24 hrs by quantitative RT-PCR analysis. The experiment is classed as cell-based. In outline: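 C2C12 myoblasts grown in DMEM/10% FBS, differentiated at confluence in 2% horse serum, medium changed every other day for 5 days; myotubes treated 24 h with or without T0901317 (1 μM). Total RNA, DNase-treated, oligo(dT) RT from 0.5 μg, SYBR green qPCR; normalized to β-actin (delta-delta Ct), fold over vehicle; mean ± SD of four determinants, one of two experiments.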

The subject of the next experiment is RAW264.7. The experiment in a line: Activation of RXR/LXR heterodimer in mouse RAW264.7 cells assessed as increase in ABCA1 mRNA level at 10 uM by quantitative RT-PCR analysis. The format is cell-based. In outline:
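RAW264.7 macrophages in DMEM/10% FBS, exposed 24 h with or without LXR agonist T0901317; ABCA1 mRNA by SYBR green qRT-PCR, β-actin-normalized, fold vs vehicle; means ± SD of three determinants, one of three independent experiments; one-way ANOVA, Bonferroni.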

For experiment [2], the target named is T1, Peroxisome proliferator-activated receptor delta (Mus musculus) (UniProt P35396).
T1 sequence (whole entry): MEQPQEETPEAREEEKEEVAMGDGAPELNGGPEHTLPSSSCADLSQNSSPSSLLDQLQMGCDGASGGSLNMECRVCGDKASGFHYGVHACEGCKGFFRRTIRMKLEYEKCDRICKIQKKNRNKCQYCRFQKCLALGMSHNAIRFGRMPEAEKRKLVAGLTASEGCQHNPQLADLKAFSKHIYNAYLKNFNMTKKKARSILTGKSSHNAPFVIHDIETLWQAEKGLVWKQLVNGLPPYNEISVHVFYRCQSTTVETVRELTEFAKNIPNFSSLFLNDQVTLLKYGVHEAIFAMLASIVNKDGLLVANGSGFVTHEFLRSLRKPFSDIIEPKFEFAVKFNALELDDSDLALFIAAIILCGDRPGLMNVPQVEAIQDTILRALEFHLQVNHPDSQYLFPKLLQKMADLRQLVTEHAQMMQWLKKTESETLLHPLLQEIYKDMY
The experiment in a line: Activation of PPARdelta in mouse C2C12 cells assessed as induction of ANGPTL4 mRNA expression at 10 uM after 24 hrs by quantitative RT-PCR analysis. The experiment is classed as cell-based. In outline: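 Differentiated C2C12 myotubes (2% horse serum, 5 days) exposed 24 h with or without PPARδ agonist GW501516 (1 μM). mRNA quantified by SYBR green real-time RT-PCR, normalized to β-actin by delta-delta Ct, and expressed as fold induction vs vehicle; means ± SD of four determinants from one of two independent experiments; one-way ANOVA with Bonferroni.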

Experiment [3] deals with T2, Retinoic acid receptor RXR-gamma (Homo sapiens) (UniProt P48443).
T2 sequence (whole entry): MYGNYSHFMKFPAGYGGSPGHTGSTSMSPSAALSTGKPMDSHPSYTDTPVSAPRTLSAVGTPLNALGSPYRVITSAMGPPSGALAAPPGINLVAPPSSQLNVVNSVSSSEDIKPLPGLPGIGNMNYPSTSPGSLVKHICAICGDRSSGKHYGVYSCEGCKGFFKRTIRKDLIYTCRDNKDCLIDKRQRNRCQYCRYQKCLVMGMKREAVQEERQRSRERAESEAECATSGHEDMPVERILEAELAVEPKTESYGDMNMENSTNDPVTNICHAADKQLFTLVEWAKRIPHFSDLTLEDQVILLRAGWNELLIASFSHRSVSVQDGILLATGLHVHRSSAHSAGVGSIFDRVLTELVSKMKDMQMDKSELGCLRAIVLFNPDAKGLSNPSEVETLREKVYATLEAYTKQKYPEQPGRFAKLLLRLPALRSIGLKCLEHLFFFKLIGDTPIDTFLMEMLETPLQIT
Briefly: Binding affinity to RXRgamma (unknown origin) by receptor-SRC1 cofactor complex formation assay. In outline:
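Ligand-dependent binding of RXR isotype to coactivator SRC-1 in an NR cofactor kit, detected with HRP-conjugated anti-RXR antibody at OD450. The full agonist CD3254 defined 100% and vehicle 0%. Efficacy was taken as maximum B/Bmax% and potency as EC50.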

For another experiment, the system named is 3T3-L1. Briefly: Activation of PPARgamma/RXR heterodimer in mouse 3T3-L1 cell assessed as induction of adipogenesis at 10 uM after 6 days by Oil red O-staining. The experiment is classed as cell-based. In outline:
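3T3-L1 cells grown to confluence, 2 days later induced 48 h with 10% FBS, 5 μg/mL insulin, 0.25 μM dexamethasone, 0.5 mM IBMX, then 48 h insulin-only medium; compounds in DMSO added to postdifferentiation medium for 4 days. Formalin-fixed (10%, 1 h, RT), stained with Oil red O, washed, visualized.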

Experiment [4] concerns the target T3, Retinoic acid receptor RXR-alpha (Homo sapiens) (UniProt P19793).
T3 sequence (whole entry): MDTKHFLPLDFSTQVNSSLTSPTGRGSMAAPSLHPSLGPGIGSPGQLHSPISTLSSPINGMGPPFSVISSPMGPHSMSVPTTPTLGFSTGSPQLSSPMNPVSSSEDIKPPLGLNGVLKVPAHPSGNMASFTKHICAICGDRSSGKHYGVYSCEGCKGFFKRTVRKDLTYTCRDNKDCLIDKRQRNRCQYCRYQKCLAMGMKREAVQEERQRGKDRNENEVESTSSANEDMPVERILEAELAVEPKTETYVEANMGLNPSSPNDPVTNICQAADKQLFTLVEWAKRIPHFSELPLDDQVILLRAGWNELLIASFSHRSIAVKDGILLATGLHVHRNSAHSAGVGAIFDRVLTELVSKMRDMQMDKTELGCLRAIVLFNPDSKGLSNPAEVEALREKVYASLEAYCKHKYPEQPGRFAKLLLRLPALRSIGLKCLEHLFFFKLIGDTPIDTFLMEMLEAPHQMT
The experiment in a line: Agonist activity at human RXR-alpha expressed in HEK293 cells coexpressing with pCMX-beta-gal at 10 uM after 24 to 48 hrs by luciferase reporter gene assay in presence of PA452 pan-antagonist. The experiment is classed as cell-based. In outline: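 RXRα reporter in HEK293: cotransfected with RXRα expression vector, luciferase reporter and pCMX-β-gal. Eight hours after transfection, cells were treated with test compound at 10 μM with or without the RXR pan-antagonist PA452 (10 μM). Luciferase was normalized to β-galactosidase. Means ± SD of three determinants; representative of three experiments; one-way ANOVA with Bonferroni's t-test.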

The subject of a further experiment is C2C12. Briefly: Induction of HMOX-1 mRNA level in mouse C2C12 cells at 10 uM after 24 hrs by quantitative RT-PCR analysis. The format is functional, cell-based. In outline:
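C2C12 myoblasts were differentiated in 2% horse serum, with medium changed every other day for 5 days. The myotubes were then exposed to compound at 10 μM for 24 h. mRNA was measured by SYBR green qRT-PCR from 0.5 μg total RNA, normalized to β-actin (ΔΔCt), and expressed as fold of vehicle. Four determinants, representative of two experiments.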

Turning to `CC(C)=CCc1cc([C@@H]2CC(=O)c3ccc(O)c(CC=C(C)C)c3O2)cc2c1OC(C(C)(C)O)C2` (some centres not stated), the result (in experiment [1]; in the experiment on RAW264.7; in experiment [2]; in the experiment on 3T3-L1; in the experiment on C2C12) was Active. For the same compound, the outcome in experiment [3] and in experiment [4] was inactive.
